Experimental findings from ChEMBL document CHEMBL1123248, “Chiral DNA gyrase inhibitors. 1. Synthesis and antimicrobial activity of the enantiomers of 6-fluoro-7-(1-piperazinyl)-1-(2'-trans-phenyl-1'-cyclopropyl)-1, 4-dihydro-4-oxoquinoline-3-carboxylic acid” (1986) are described below.

Converted amounts (≈) assume the structure as drawn.

Common to all, as to type: functional
The subject of assay [1] is Enterococcus faecium. Briefly: The compound was tested for its antimicrobial activity against Streptococcus faecium ATCC 8043 (Sf) strain. The method in brief: (§1)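 MICs were determined by twofold agar dilution on brain-heart infusion agar.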
Assay [2] relates to Micrococcus luteus. Briefly: The compound was tested for inhibition constant against DNA gyrase isolated from micrococcus luteus.
Assay [3] relates to Staphylococcus epidermidis. Briefly: (§2) The compound was tested for its antimicrobial activity against Staphylococcus epidermidis 3519 (Se) strain. The gist of the method: as §1
Assay [4] has as its system Escherichia coli. Briefly: The compound was tested for inhibition constant against DNA gyrase isolated from Escherichia coli.
Assay [5] has as its system Pseudomonas aeruginosa. Briefly: The compound was tested evaluated for its antimicrobial activity against Pseudomonas aeruginosa A5007 (Pa(5)) strain. The method in brief:
(§3)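 MIC by twofold serial agar dilution in brain-heart infusion agar.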

Assay [6] concerns Acinetobacter. Briefly: The compound was tested for its antimicrobial activity against Acinetobacter sp. CMX 669 (A) strain. The gist of the method: as §1
Assay [7] concerns Staphylococcus aureus. Briefly: The compound was tested for its antimicrobial activity against Staphylococcus aureus CMX 68613 (Sa) strain. The gist of the method: as §1
Assay [8] concerns Micrococcus luteus. Briefly: The compound was tested for its antimicrobial activity against Micrococcus luteus (MI) strain. The gist of the method: as §1
Assay [9] concerns Staphylococcus aureus. Briefly: The compound was tested for its antimicrobial activity against Staphylococcus aureus ATCC 6538P (Sa(A)) strain. The method in brief:
as §1

Assay [10] concerns Streptococcus pyogenes. Briefly: The compound was tested for its antimicrobial activity against Streptococcus pyogenes 930 (Sp) strain. The method in brief:
as §1

Assay [11] concerns Escherichia coli. Briefly: The compound was tested for its antimicrobial activity against Escherichia coli juhl (Ec) strain. The gist of the method: as §1
The subject of assay [12] is Klebsiella pneumoniae. Briefly: The compound was tested for its antimicrobial activity against Klebsiella pneumoniae 8045 (Kp) strain. The method in brief: as §1
For assay [13], the system named is Klebsiella aerogenes. Briefly: The compound was tested for its antimicrobial activity against Enterobacter aerogenes ATCC 13048 (Ea) strain. The method in brief: as §1
The subject of assay [14] is Staphylococcus epidermidis. The assay is described as §2. The method in brief:
as §3
This is another data set of the same source.

The subject of assay [15] is Pseudomonas aeruginosa. Briefly: The compound was tested evaluated for its antimicrobial activity against Pseudomonas aeruginosa ( Pa(K)) strain. The gist of the method:
as §1

The subject of assay [16] is Klebsiella aerogenes. Briefly: The compound was tested for its antimicrobial activity against Enterobacter aerogenes ATCC 13048 (Ea) strain. The method in brief: as §3
The subject of assay [17] is Staphylococcus epidermidis. Briefly: The compound was tested for its antimicrobial activity against Staphylococcus epidermidis 3519 (Se) strain. The gist of the method:
as §3

In assay [18] the test system is Pseudomonas aeruginosa. Briefly: The compound was tested evaluated for its antimicrobial activity against Pseudomonas aeruginosa A5007 (Pa(5)) strain. The method in brief: as §1
Assay [19] deals with Klebsiella pneumoniae. Briefly: microbe, parasite or virus in culture.
Assay [20] has as its system Escherichia coli. Briefly: (§4) The compound was tested for its antimicrobial activity against Escherichia coli juhl (Ec) strain. The method in brief: as §1
In assay [21] the test system is Staphylococcus aureus. Briefly: The compound was tested for its antimicrobial activity against Staphylococcus aureus CMX 68613 (Sa) strain. The gist of the method:
as §3

Assay [22] concerns Pseudomonas aeruginosa. Briefly: The compound was tested evaluated for its antimicrobial activity against Pseudomonas aeruginosa ( Pa(K)) strain. The gist of the method: as §3
In assay [23] the test system is Escherichia coli. Described as §4. The gist of the method:
as §3
This is another data set of the same source.

In assay [24] the test system is Streptococcus pyogenes. Briefly: The compound was tested for its antimicrobial activity against Streptococcus pyogenes 930 (Sp) strain. The gist of the method:
as §3

Assay [25] has as its system Enterococcus faecium. Briefly: The compound was tested for its antimicrobial activity against Streptococcus faecium ATCC 8043 (Sf) strain. The method in brief: as §3
The test system of assay [26] is Acinetobacter. Briefly: The compound was tested for its antimicrobial activity against Acinetobacter sp. CMX 669 (A) strain. The gist of the method: as §3
Setting [27] is: Enterococcus faecium, ATCC 8043, read-out: MIC.
Where [28] appears, read: Pseudomonas aeruginosa, read-out: MIC.
The mark [29] stands for this setting: Staphylococcus aureus, read-out: MIC.
[30] abbreviates: Staphylococcus aureus, ATCC 6538P, read-out: MIC.
Setting [31] is: Streptococcus pyogenes, read-out: MIC.
Setting [32] is: Escherichia coli, read-out: MIC.
[33] abbreviates: Klebsiella aerogenes, ATCC 13048, read-out: MIC.

In the case of `O=C(O)c1cn(C2C[C@H]2c2ccccc2)c2cc(N3CCNCC3)c(F)cc2c1=O` (stereo in doubt; 14), the MIC in the assay on Enterococcus faecium [1] is 3.1 µg/mL (≈ 7.61 µM); in assay [3], 1.56 µg/mL (≈ 3.83 µM); in the assay with Pseudomonas aeruginosa [5], above 100 µg/mL; against Acinetobacter [6], 25 µg/mL (≈ 61.4 µM); in the assay on Staphylococcus aureus [7], 1.56 µg/mL (≈ 3.83 µM); in the assay on Micrococcus luteus [8] it was 0.39 µg/mL (≈ 0.957 µM). For the same compound, the MIC was found to be 1.56 µg/mL (≈ 3.83 µM) in the assay with Staphylococcus aureus [9]; 1.56 µg/mL (≈ 3.83 µM) in the assay on Streptococcus pyogenes [10]; 25 µg/mL (≈ 61.4 µM) against Escherichia coli [11]; 6.2 µg/mL (≈ 15.2 µM) against Klebsiella pneumoniae [12]; 50 µg/mL (≈ 123 µM) with Klebsiella aerogenes [13]. Also, the Ki in the assay on Micrococcus luteus [2] came out at 13.7 µg/mL (≈ 33.6 µM); in the assay on Escherichia coli [4], 15.2 µg/mL (≈ 37.3 µM).
Turning to `CCn1cc(C(=O)O)c(=O)c2cc(F)c(N3CCNCC3)cc21` [NORFLOXACIN], the MIC in assay [14] worked out at 1.56 µg/mL (≈ 4.89 µM); in the assay with Enterococcus faecium [1] (setting [27]), 0.78 µg/mL (≈ 2.44 µM); against Pseudomonas aeruginosa [5] it was 0.39 µg/mL (≈ 1.22 µM); with Pseudomonas aeruginosa [15] (setting [28]), 0.39 µg/mL (≈ 1.22 µM); against Acinetobacter [6], 6.2 µg/mL (≈ 19.4 µM); with Staphylococcus aureus [7] (setting [29]) it was 0.78 µg/mL (≈ 2.44 µM). Moreover, the MIC in the assay on Klebsiella aerogenes [16] was 0.2 µg/mL (≈ 0.626 µM); in the assay on Staphylococcus aureus [9] (setting [30]) it was 0.78 µg/mL (≈ 2.44 µM); in the assay on Streptococcus pyogenes [10] (setting [31]) it was 3.1 µg/mL (≈ 9.71 µM); in the assay with Escherichia coli [11] (setting [32]), 0.1 µg/mL (≈ 0.313 µM); against Klebsiella pneumoniae [12] it was 0.1 µg/mL (≈ 0.313 µM). Besides, the Ki in the assay with Micrococcus luteus [2] (Micrococcus luteus) came out at 72 µg/mL (≈ 225 µM); with Escherichia coli [4] (Escherichia coli), 1 µg/mL (≈ 3.13 µM).
As to `O=C(O)c1cn(C2CC2)c2cc(N3CCNCC3)c(F)cc2c1=O` [CIPROFLOXACIN], the MIC in the assay on Enterococcus faecium [1] (setting [27]) came out at 0.39 µg/mL (≈ 1.18 µM); in assay [3] it was 0.2 µg/mL (≈ 0.604 µM); with Pseudomonas aeruginosa [5], 0.1 µg/mL (≈ 0.302 µM); in the assay with Pseudomonas aeruginosa [15] (setting [28]), 0.05 µg/mL (≈ 0.151 µM); with Acinetobacter [6], 3.1 µg/mL (≈ 9.36 µM); with Staphylococcus aureus [7] (setting [29]), 0.2 µg/mL (≈ 0.604 µM). The MIC stood at 1.56 µg/mL (≈ 4.71 µM) in the assay with Micrococcus luteus [8], 0.2 µg/mL (≈ 0.604 µM) in the assay on Staphylococcus aureus [9] (setting [30]), 0.39 µg/mL (≈ 1.18 µM) in the assay with Streptococcus pyogenes [10] (setting [31]) and 0.05 µg/mL (≈ 0.151 µM) in the assay on Klebsiella aerogenes [13] (setting [33]). In addition, the values for the Ki in the assay on Micrococcus luteus [2] (Micrococcus luteus) and in the assay on Escherichia coli [4] (Escherichia coli) were 38 µg/mL (≈ 115 µM) and 0.9 µg/mL (≈ 2.72 µM), respectively.
Take `O=C(O)c1cn(C2C[C@H]2c2ccccc2)c2cc(N3CCNCC3)c(F)cc2c1=O` (stereo in doubt; 5): the MIC in [17] was 3.1 µg/mL (≈ 7.61 µM); in the assay with Enterococcus faecium [1] (setting [27]) it was 6.2 µg/mL (≈ 15.2 µM); with Pseudomonas aeruginosa [18], above 100 µg/mL; against Pseudomonas aeruginosa [15], 100 µg/mL (≈ 245 µM); in the assay on Pseudomonas aeruginosa [15] (setting [28]), 100 µg/mL (≈ 245 µM); in the assay with Acinetobacter [6] it was 100 µg/mL (≈ 245 µM). Besides, the MIC with Staphylococcus aureus [7] (setting [29]) came out at 3.1 µg/mL (≈ 7.61 µM); with Klebsiella pneumoniae [19] it was 12.5 µg/mL (≈ 30.7 µM); in the assay with Staphylococcus aureus [9] (setting [30]), 3.1 µg/mL (≈ 7.61 µM); with Streptococcus pyogenes [10] (setting [31]), 3.1 µg/mL (≈ 7.61 µM); in the assay on Escherichia coli [11] (setting [32]), 50 µg/mL (≈ 123 µM); with Klebsiella aerogenes [13] (setting [33]), 50 µg/mL (≈ 123 µM). The values for the Ki in the assay on Micrococcus luteus [2] and with Escherichia coli [4] (Escherichia coli) were 38 µg/mL (≈ 93.3 µM) and 14.2 µg/mL (≈ 34.9 µM), respectively.
In the case of `O=C(O)c1cn(C2C[C@@H]2c2ccccc2)c2cc(N3CCNCC3)c(F)cc2c1=O` (stereo partly specified), the MIC in [14] is 1.56 µg/mL (≈ 3.83 µM); with Enterococcus faecium [1] (setting [27]), 1.56 µg/mL (≈ 3.83 µM); in the assay with Pseudomonas aeruginosa [18] it was above 50 µg/mL; with Escherichia coli [20] it was 12.5 µg/mL (≈ 30.7 µM); in the assay with Pseudomonas aeruginosa [15] (setting [28]), 100 µg/mL (≈ 245 µM); against Acinetobacter [6] it was 6.2 µg/mL (≈ 15.2 µM). Further, the MIC amounted to 12.5 µg/mL (≈ 30.7 µM) with Klebsiella aerogenes [16]; 0.39 µg/mL (≈ 0.957 µM) against Micrococcus luteus [8]; 0.78 µg/mL (≈ 1.91 µM) in the assay with Staphylococcus aureus [9] (setting [30]); 0.78 µg/mL (≈ 1.91 µM) with Streptococcus pyogenes [10] (setting [31]); 3.1 µg/mL (≈ 7.61 µM) in the assay with Klebsiella pneumoniae [12]; 0.78 µg/mL (≈ 1.91 µM) against Staphylococcus aureus [21]. The Ki turned out to be 9.6 µg/mL (≈ 23.6 µM) in the assay on Micrococcus luteus [2] (Micrococcus luteus) and 12.1 µg/mL (≈ 29.7 µM) with Escherichia coli [4] (Escherichia coli).
Regarding `O=C(O)c1cn(-c2ccccc2)c2cc(N3CCNCC3)c(F)cc2c1=O`, the MIC in assay [17] was 1.56 µg/mL (≈ 4.25 µM); in the assay on Pseudomonas aeruginosa [18], 0.78 µg/mL (≈ 2.12 µM); with Pseudomonas aeruginosa [22], 1.56 µg/mL (≈ 4.25 µM); in the assay on Klebsiella aerogenes [16], 0.39 µg/mL (≈ 1.06 µM); in the assay with Staphylococcus aureus [9] (setting [30]) it was 0.39 µg/mL (≈ 1.06 µM); in the assay with Escherichia coli [23], 0.2 µg/mL (≈ 0.544 µM). Moreover, the MIC in the assay with Staphylococcus aureus [21] stood at 0.39 µg/mL (≈ 1.06 µM); in the assay on Streptococcus pyogenes [24] it was 1.56 µg/mL (≈ 4.25 µM); against Enterococcus faecium [25] it was 12.5 µg/mL (≈ 34 µM); in the assay with Acinetobacter [26], 0.78 µg/mL (≈ 2.12 µM).

A word on the Ki: it is a dissociation constant, usually derived from enzyme kinetics or from competition with a known ligand.
